ChEMBL document CHEMBL4680172, “Synthesis and biological evaluation of coumarin derivatives as α-glucosidase inhibitors” (Eur J Med Chem, 2020)
Calls of active or inactive are those of the source. The rule behind the calls is not given here.

Legend:
Saccharomyces cerevisiae [1] = experiment: Reversible inhibition of Saccharomyces cerevisiae alpha-glucosidase
In short: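 Rate (ΔOD/min) was plotted against α-glucosidase concentration at several fixed inhibitor levels, 0–35 µM. Conditions otherwise as in the PNPG 405 nm assay at pH 6.8 and 37 ℃.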

Saccharomyces cerevisiae [2] = experiment: Mixed type inhibition of Saccharomyces cerevisiae alpha-glucosidase assessed as equilibrium constant for free enzyme using varying level of PNPG as substrate by Lineweaver-Burk double reciprocal plot analysis
In short: (§1)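 Run as the PNPG/phosphate pH 6.8, 37 ℃, 405 nm assay, but with compound concentration varied together with either PNPG or enzyme level. Lineweaver-Burk plots were made. KI (free enzyme) and KIS (enzyme–substrate complex) were taken from apparent Km/Vmax and 1/Vmax plotted against inhibitor concentration.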

Saccharomyces cerevisiae [3] = experiment: Mixed type inhibition of Saccharomyces cerevisiae alpha-glucosidase assessed as equilibrium constant for enzyme substrate complex using varying level of PNPG as substrate by Lineweaver-Burk double reciprocal plot analysis; in short: as §1
Saccharomyces cerevisiae [4] = experiment: Inhibition of Saccharomyces cerevisiae alpha-glucosidase at 100 uM using PNPG as substrate preincubated for 10 mins followed by substrate addition measured after 30 mins relative to control; settings: time 40.0 min
In short: (§2)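 Enzyme 0.1 U/mL final in 0.1 M potassium phosphate, pH 6.8, with compound added from DMSO; 10 min at 37 ℃, then PNPG at 1 mmol/L final, another 30 min at 37 ℃. Absorbance read at 405 nm against a no-compound control. Line 1 screened at a single 100 µM; IC50 from the %inhibition–concentration plot. Duplicates, means taken.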

[5] = Inhibition of Saccharomyces cerevisiae alpha-glucosidase using PNPG as substrate preincubated for 10 mins followed by substrate addition measured after 30 mins; in short: as §2

| inhibition (Saccharomyces cerevisiae [1]) | Ke (Saccharomyces cerevisiae [2]) [µM] | Ke (Saccharomyces cerevisiae [3]) [µM] | inhibition (Saccharomyces cerevisiae [4]) [%] | IC50 [5] [µM] | SMILES |
| --- | --- | --- | --- | --- | --- |
| Active | 27 | 13.7 | 89.9 | 13 | Cc1ccc(/C=C/C(=O)Oc2cc(=O)oc3ccccc23)cc1 |
| – | – | – | 54.7 | 94.5 | Cc1ccc(/C=C/C(=O)Oc2ccc3ccc(=O)oc3c2)cc1 |
| – | – | – | 19.5 | > 100 | COc1cc(/C=C/C(=O)Oc2cc(=O)oc3ccccc23)ccc1O |
| – | – | – | 20.2 | > 100 | COc1ccc(/C=C/C(=O)Oc2ccc3ccc(=O)oc3c2)cc1 |
| – | – | – | – | 11.4 | C[C@H]1[C@H](C)CC[C@]2(C(=O)O)CC[C@]3(C)C(=CC[C@@H]4[C@@]5(C)CC[C@H](O)C(C)(C)[C@@H]5CC[C@]43C)[C@H]12 [URSOLIC ACID] |
| – | – | – | 41.9 | > 100 | O=C(/C=C/c1ccc(C(F)(F)F)cc1)Oc1cc(=O)oc2ccccc12 |
| – | – | – | 33.2 | > 100 | O=C(/C=C/c1ccc(O)cc1)Oc1cc(=O)oc2ccccc12 |
| – | – | – | 29.9 | > 100 | O=C(/C=C/c1ccc(Cl)cc1)Oc1ccc2ccc(=O)oc2c1 |
| – | – | – | 38.2 | > 100 | O=C(/C=C/c1ccc(C(F)(F)F)cc1)Oc1ccc2ccc(=O)oc2c1 |
| – | – | – | 45.6 | > 100 | O=C(/C=C/c1ccccc1)Oc1ccc2ccc(=O)oc2c1 [7-CINNAMOYLOXYCOUMARIN] |
| – | – | – | 61 | 69.3 | O=C(/C=C/c1ccc(Br)cc1)Oc1cc(=O)oc2ccccc12 |
| – | – | – | 30.1 | > 100 | O=C(/C=C/c1ccc(Br)cc1)Oc1ccc2ccc(=O)oc2c1 |
| – | – | – | 26.2 | > 100 | O=C(/C=C/c1ccc(F)cc1)Oc1ccc2ccc(=O)oc2c1 |
| Active | 27.4 | 13 | 83.5 | 19.6 | O=C(/C=C/c1ccccc1)Oc1cc(=O)oc2ccccc12 |
| – | – | – | 68.5 | 41.7 | O=C(/C=C/c1ccc(F)cc1)Oc1cc(=O)oc2ccccc12 |
| – | – | – | 33.1 | > 100 | O=C(/C=C/c1ccc(Cl)cc1)Oc1cc(=O)oc2ccccc12 |
| – | – | – | – | 9000 | O=c1ccc2ccc(O)cc2o1 [UMBELLIFERONE] |
| – | – | – | 20.3 | > 100 | COc1cc(/C=C/C(=O)Oc2ccc3ccc(=O)oc3c2)ccc1O |
| – | – | – | 13.1 | > 100 | O=C(/C=C/c1ccc(O)cc1)Oc1ccc2ccc(=O)oc2c1 |
| – | – | – | 73.2 | 36.9 | COc1ccc(/C=C/C(=O)Oc2cc(=O)oc3ccccc23)cc1 |
| – | – | – | – | 15000 | O=C(O)/C=C/c1ccccc1 [CINNAMIC ACID] |
